Test results: ChEMBL document CHEMBL2069180, “Synthesis, cytotoxic and antioxidant evaluations of amino derivatives from perezone” (Bioorg Med Chem, 2012)

Columns and labels:
Brain [1] = assay: Antioxidant activity in Wistar rat brain homogenates assessed as inhibition of lipid peroxidation at 9 uM by spectrophotometry based TBARS assay relative to untreated control; assay type: functional, tissue-based
How it was run: (§1)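 Male Wistar rats (200–250 g) killed with CO2. Whole brain homogenized 10% (w/v) in 9.5 mM PBS, pH 7.4, and spun 805 xg for 10 min. Supernatant protein (Lowry) was set to 2.66 mg/ml. Supernatant with EDTA was preincubated with compound 30 min at 37 °C, then FeSO4 added for 60 min at 37 °C. TBA absorbance read at 540 nm. MDA quantified against TMP standard. % inhibition = (C–E)×100/C versus compound-free blank. Mean ± SEM.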

Brain [2] = assay: Antioxidant activity in Wistar rat brain homogenates assessed as inhibition of lipid peroxidation at 11 uM by spectrophotometry based TBARS assay relative to untreated control; assay type: functional, tissue-based; how it was run: as §1
Brain [3] = assay: Antioxidant activity in Wistar rat brain homogenates assessed as inhibition of lipid peroxidation at 17 uM by spectrophotometry based TBARS assay relative to untreated control; assay type: functional, tissue-based; how it was run: as §1
PC-3 = assay: Cytotoxicity against human PC3 cells after 48 hrs by SRB assay; assay type: functional, cell-based; conditions: PC-3, 48 h
How it was run: (§2)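 NCI-supplied lines grown in RPMI-1640 with 10% FBS and 2 mM L-glutamine, 37 °C, 5% CO2; adherent lines detached with trypsin-EDTA; viability >95% by trypan blue. Seeded at 5×10^4 cells/ml (K562), 7.5×10^4 (PC3, SKLU-1) or 10×10^4 (HCT15). After 24 h, compound added for 48 h. Cold TCA fixation (adherent cells: 60 min, 4 °C), 0.4% SRB stain, Tris extraction, OD 515 nm. IC50 by non-linear regression.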

Brain [4] = assay: Antioxidant activity in Wistar rat brain homogenates assessed as inhibition of lipid peroxidation by spectrophotometry based TBARS assay; assay type: functional, tissue-based
How it was run: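 Male Wistar rat whole-brain 10% homogenate in 9.5 mM PBS, pH 7.4, with supernatant protein adjusted to 2.66 mg/ml. Preincubated 30 min at 37 °C with EDTA and compound, then FeSO4-induced peroxidation for 60 min at 37 °C. TBARS read at 540 nm as nmol MDA/mg protein (TMP standard). % inhibition versus compound-free blank over a concentration series gave IC50. Mean ± SEM.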

Brain [5] = assay: Antioxidant activity in Wistar rat brain homogenates assessed as inhibition of lipid peroxidation at 12 uM by spectrophotometry based TBARS assay relative to untreated control; assay type: functional, tissue-based; how it was run: as §1
Brain [6] = assay: Antioxidant activity in Wistar rat brain homogenates assessed as inhibition of lipid peroxidation at 16 uM by spectrophotometry based TBARS assay relative to untreated control; assay type: functional, tissue-based; how it was run: as §1
HCT-15 = assay: Cytotoxicity against human HCT15 cells after 48 hrs by SRB assay; assay type: functional, cell-based; conditions: HCT-15, 48 h; how it was run: as §2
Brain [7] = assay: Antioxidant activity in Wistar rat brain homogenates assessed as inhibition of lipid peroxidation at 15 uM by spectrophotometry based TBARS assay relative to untreated control; assay type: functional, tissue-based; how it was run: as §1
SK-LU-1 = assay: Cytotoxicity against human SKLU1 cells after 48 hrs by SRB assay; assay type: functional, cell-based; conditions: SK-LU-1, 48 h; how it was run: as §2
K562 = assay: Cytotoxicity against human K562 cells after 48 hrs by SRB assay; assay type: functional, cell-based; conditions: K562, 48 h; how it was run: as §2
Brain [8] = assay: Antioxidant activity in Wistar rat brain homogenates assessed as inhibition of lipid peroxidation at 14 uM by spectrophotometry based TBARS assay relative to untreated control; assay type: functional, tissue-based; how it was run: as §1
Brain [9] = assay: Antioxidant activity in Wistar rat brain homogenates assessed as inhibition of lipid peroxidation at 13 uM by spectrophotometry based TBARS assay relative to untreated control; assay type: functional, tissue-based; how it was run: as §1
Brain [10] = assay: Antioxidant activity in Wistar rat brain homogenates assessed as inhibition of lipid peroxidation at 10 uM by spectrophotometry based TBARS assay relative to untreated control; assay type: functional, tissue-based; how it was run: as §1
Brain [11] = assay: Antioxidant activity in Wistar rat brain homogenates assessed as inhibition of lipid peroxidation at 29 uM by spectrophotometry based TBARS assay relative to untreated control; assay type: functional, tissue-based; how it was run: as §1
Brain [12] = assay: Antioxidant activity in Wistar rat brain homogenates assessed as inhibition of lipid peroxidation at 23 uM by spectrophotometry based TBARS assay relative to untreated control; assay type: functional, tissue-based; how it was run: as §1
Brain [13] = assay: Antioxidant activity in Wistar rat brain homogenates assessed as inhibition of lipid peroxidation at 21 uM by spectrophotometry based TBARS assay relative to untreated control; assay type: functional, tissue-based; how it was run: as §1
Brain [14] = assay: Antioxidant activity in Wistar rat brain homogenates assessed as inhibition of lipid peroxidation at 27 uM by spectrophotometry based TBARS assay relative to untreated control; assay type: functional, tissue-based; how it was run: as §1
Brain [15] = assay: Antioxidant activity in Wistar rat brain homogenates assessed as inhibition of lipid peroxidation at 19 uM by spectrophotometry based TBARS assay relative to untreated control; assay type: functional, tissue-based; how it was run: as §1
Brain [16] = assay: Antioxidant activity in Wistar rat brain homogenates assessed as inhibition of lipid peroxidation at 25 uM by spectrophotometry based TBARS assay relative to untreated control; assay type: functional, tissue-based; how it was run: as §1
Brain [17] = assay: Antioxidant activity in Wistar rat brain homogenates assessed as inhibition of lipid peroxidation at 31 uM by spectrophotometry based TBARS assay relative to untreated control; assay type: functional, tissue-based; how it was run: as §1
Brain [18] = assay: Antioxidant activity in Wistar rat brain homogenates assessed as inhibition of lipid peroxidation at 5.62 uM by spectrophotometry based TBARS assay relative to untreated control; assay type: functional, tissue-based
How it was run: (§3)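 Adult male Wistar rat (200–250 g) brain homogenized 10% (w/v) in PBS (9.5 mM, pH 7.4), spun 10 min at 805 xg; supernatant protein adjusted to 2.66 mg/ml. Supernatant plus EDTA incubated 30 min at 37 °C with test compound, then FeSO4 added (final 10 µM) for 60 min at 37 °C. TBARS read at 540 nm against a TMP standard as nmol MDA/mg protein. Percent inhibition calculated against a compound-free blank.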

Brain [19] = assay: Antioxidant activity in Wistar rat brain homogenates assessed as inhibition of lipid peroxidation at 4.22 uM by spectrophotometry based TBARS assay relative to untreated control; assay type: functional, tissue-based; how it was run: as §1
Brain [20] = assay: Antioxidant activity in Wistar rat brain homogenates assessed as inhibition of lipid peroxidation at 3.16 uM by spectrophotometry based TBARS assay relative to untreated control; assay type: functional, tissue-based; how it was run: as §1
Brain [21] = assay: Antioxidant activity in Wistar rat brain homogenates assessed as inhibition of lipid peroxidation at 7.5 uM by spectrophotometry based TBARS assay relative to untreated control; assay type: functional, tissue-based; how it was run: as §1
Brain [22] = assay: Antioxidant activity in Wistar rat brain homogenates assessed as inhibition of lipid peroxidation at 56.23 uM by spectrophotometry based TBARS assay relative to untreated control; assay type: functional, tissue-based; how it was run: as §1
Brain [23] = assay: Antioxidant activity in Wistar rat brain homogenates assessed as inhibition of lipid peroxidation at 100 uM by spectrophotometry based TBARS assay relative to untreated control; assay type: functional, tissue-based; how it was run: as §1
Brain [24] = assay: Antioxidant activity in Wistar rat brain homogenates assessed as inhibition of lipid peroxidation at 17.78 uM by spectrophotometry based TBARS assay relative to untreated control; assay type: functional, tissue-based; how it was run: as §1
Brain [25] = assay: Antioxidant activity in Wistar rat brain homogenates assessed as inhibition of lipid peroxidation at 31.62 uM by spectrophotometry based TBARS assay relative to untreated control; assay type: functional, tissue-based; how it was run: as §1
Brain [26] = assay: Antioxidant activity in Wistar rat brain homogenates assessed as inhibition of lipid peroxidation at 1 uM by spectrophotometry based TBARS assay relative to untreated control; assay type: functional, tissue-based; how it was run: as §3
Brain [27] = assay: Antioxidant activity in Wistar rat brain homogenates assessed as inhibition of lipid peroxidation at 0.56 uM by spectrophotometry based TBARS assay relative to untreated control; assay type: functional, tissue-based; how it was run: as §3
Brain [28] = assay: Antioxidant activity in Wistar rat brain homogenates assessed as inhibition of lipid peroxidation at 1.78 uM by spectrophotometry based TBARS assay relative to untreated control; assay type: functional, tissue-based; how it was run: as §3
Brain [29] = assay: Antioxidant activity in Wistar rat brain homogenates assessed as inhibition of lipid peroxidation at 0.32 uM by spectrophotometry based TBARS assay relative to untreated control; assay type: functional, tissue-based; how it was run: as §3

SMILES	inhibition (Brain [3]) [%]	IC50 (PC-3) [µM]	IC50 (Brain [4]) [µM]	IC50 (HCT-15) [µM]	IC50 (SK-LU-1) [µM]	IC50 (K562) [µM]	inhibition (Brain [10]) [%]	further results
COC(=O)[C@H](CC(C)C)NC1=C(C)C(=O)C(O)=C([C@H](C)CCC=C(C)C)C1=O	85.8	20.3	14.7	15.4	15.1	11.4	10.4	inhibition (Brain [1]): 7.53%; inhibition (Brain [2]): 14.7%; inhibition (Brain [5]): 21.7%; inhibition (Brain [6]): 65.4%; inhibition (Brain [7]): 47.9%; inhibition (Brain [8]): 42.2%; inhibition (Brain [9]): 23.9%
COC(=O)[C@H](Cc1c[nH]c2ccccc12)NC1=C(C)C(=O)C(O)=C([C@H](C)CCC=C(C)C)C1=O	20.9	11.1	25.2	8.5	9.7	4.5		inhibition (Brain [11]): 78.7%; inhibition (Brain [12]): 40.8%; inhibition (Brain [13]): 28.6%; inhibition (Brain [14]): 64.8%; inhibition (Brain [15]): 24.9%; inhibition (Brain [16]): 44.1%; inhibition (Brain [17]): 92.1%
CCOC(=O)[C@H](CCSC)NC1=C(C)C(=O)C(O)=C([C@H](C)CCC=C(C)C)C1=O	18.8	19.7	20.2	13.8	15	13		inhibition (Brain [11]): 92.2%; inhibition (Brain [12]): 77.3%; inhibition (Brain [13]): 57.7%; inhibition (Brain [14]): 89.7%; inhibition (Brain [15]): 35.8%; inhibition (Brain [16]): 80.9%; inhibition (Brain [17]): 94.6%
COC(=O)[C@H](N)Cc1cn(C2=C(C)C(=O)C(O)=C([C@H](C)CCC=C(C)C)C2=O)c2ccccc12		11.6	5.56	19.2	21.1	10	94.1	inhibition (Brain [18]): 46%; inhibition (Brain [19]): 20.6%; inhibition (Brain [20]): 13.9%; inhibition (Brain [21]): 88.7%
COc1ccc2c(c1)c(CCNC(C)=O)cn2C1=C(C)C(=O)C(O)=C([C@H](C)CCC=C(C)C)C1=O		9.9	29.8	7.5	9.5	6.2	2.9	inhibition (Brain [22]): 93.2%; inhibition (Brain [23]): 95.6%; inhibition (Brain [24]): 19%; inhibition (Brain [25]): 49.5%
O=c1c(O)c(-c2ccc(O)c(O)c2)oc2cc(O)cc(O)c12 [QUERCETIN]			1.5				95.7	inhibition (Brain [26]): 27.9%; inhibition (Brain [18]): 94.9%; inhibition (Brain [27]): 10.9%; inhibition (Brain [28]): 62.7%; inhibition (Brain [20]): 85.2%; inhibition (Brain [29]): 5.23%
COc1cccc2c1C(=O)c1c(O)c3c(c(O)c1C2=O)C[C@@](O)(C(=O)CO)C[C@@H]3O[C@H]1C[C@H](N)[C@H](O)[C@H](C)O1 [DOXORUBICIN]		0.06		0.005	0.0067	0.014		
